Measured values reported in ChEMBL document CHEMBL1138363, “N,N'-dihydroxyamidines: a new prodrug principle to improve the oral bioavailability of amidines” (J Med Chem, 2007).

Key:
Conditions in all cases: in vivo
[1] = Cmax in po dosed pig; format: ADME, organism-based, Sus scrofa; parameters: route oral
Outline: (§1)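 Prodrug given orally to three pigs at 10 mg/kg body weight. Heparinized blood samples were centrifuged at 1500g for 10 min at 4 °C, stored at -80 °C and worked up by solid-phase extraction. Some samples were pretreated with β-glucuronidase/sulfatase. Benzamidine and benzamidoxime were measured in plasma by HPLC. Pharmacokinetic parameters were estimated for each pig from the plasma concentration-time curves.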

[2] = Half life in po dosed pig; format: ADME, organism-based, Sus scrofa; outline: as §1
Sus scrofa [3] = assay: AUC in po dosed pig; format: ADME, organism-based, Plasma; outline: as §1
Sus scrofa [4] = assay: Clearance in po dosed pig; format: ADME, organism-based; outline: as §1
[5] = Oral bioavailability in pig; format: ADME, organism-based, Sus scrofa; outline: as §1
Sus scrofa [6] = assay: Volume of distribution in po dosed pig; format: ADME, organism-based; outline: as §1
[7] = Mean resident time in po dosed pig; format: ADME, organism-based, Sus scrofa; outline: as §1
Sus scrofa [8] = assay: Plasma concentration in pig at 10 mg/kg, po; format: ADME, organism-based; parameters: dose 10 mg/kg, route oral; outline: as §1
[9] = Tmax in po dosed pig; format: ADME, organism-based, Sus scrofa; outline: as §1

Structure (SMILES) | Cmax [1] [µM] | half-life [2] [h] | AUC (Sus scrofa [3]) [µM·h] | CL (Sus scrofa [4]) [mL/min/kg] | bioavailability [5] [%] | Vd (Sus scrofa [6]) [L/kg] | MRT [7] [h] | concentration (Sus scrofa [8]) [µM] | Tmax [9] [h]
N=C(N)c1ccccc1 [BENZAMIDINE] | 13.7 | 3.7 | 98.7 | 30 | 91 | 7.91 | 6.16 | 13.7 | 2
NC(=NO)c1ccccc1 [BENZAMIDOXIME] |  |  |  |  |  |  |  | 0.4 | 
